# Results as given in ChEMBL document CHEMBL1127060 (1993).
# Calls of active or inactive are those of the source. No cut-off for these calls is given here.
# What was measured:
# [1] = Agonism at turkey erythrocyte P2Y receptor.; type: functional, Meleagris gallopavo
# Summary of the method: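 Turkey erythrocytes labeled 18–24 h at 37 °C with 2-[3H]myo-inositol in inositol-free DMEM; ghosts made by hypotonic lysis (5 mM Na phosphate pH 7.4, 5 mM MgCl2, 1 mM EGTA). PLC assay: ~175 μg protein ghosts, 1 μM GTPγS, Hepes pH 7.0 medium with 424 μM CaCl2, 2 mM EGTA; 5 min, 30 °C; total [3H]inositol phosphates by anion exchange; K0.5 averaged from 3–8 curves.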
# Cavia porcellus [2] = species on record: Cavia porcellus; assay: Tested for contraction of guinea pig isolated urinary bladder detrusor muscle at 37 degree C; Less potent than or equal to ATP; type: functional; conditions: Muscle tissue
# Cavia porcellus [3] = species on record: Cavia porcellus; assay: Tested for contraction of guinea pig vas deferens at 37 degree C; Less potent than or equal to ATP; type: functional
# Cavia porcellus [4] = species on record: Cavia porcellus; assay: Tested for relaxation of carbachol-contracted guinea pig taenia coli at 37 degree C; Potency equal to ATP; type: functional
# Oryctolagus cuniculus [5] = species on record: Oryctolagus cuniculus; assay: Tested for relaxation of carbachol-contracted rabbit mesenteric artery at 37 degree C; Less potent than or equal 2MeSATP; type: functional
# Oryctolagus cuniculus [6] = species on record: Oryctolagus cuniculus; assay: Tested for contraction of rabbit saphenous artery produced by 1 uM alpha,beta-MeATP at 37 degree C; Not active; type: functional
# Oryctolagus cuniculus [7] = species on record: Oryctolagus cuniculus; assay: Tested for relaxation of carbachol-contracted rabbit aorta at 37 degree C; More potent than or equal to 2MeSATP; type: functional
smiles,measurement,setting,value
Nc1nc(SCCc2ccc([N+](=O)[O-])cc2)nc2c1ncn2C1O[C@H](COP(=O)(O)O)[C@@H](O)[C@H]1O (some centres not stated),K 0.5,[1],3000 nM
same,Relative activity,Cavia porcellus [2],Partially active
same,Relative activity,Cavia porcellus [3],Partially active
same,Relative activity,Cavia porcellus [4],6.5
same,Relative activity,Oryctolagus cuniculus [5],5.4
same,Relative activity,Oryctolagus cuniculus [6],inactive
same,Relative activity,Oryctolagus cuniculus [7],6.1
